From ChEMBL document CHEMBL3862041, “Discovery of Novel Bruton's Tyrosine Kinase (BTK) Inhibitors Bearing a N,9-Diphenyl-9H-purin-2-amine Scaffold” (ACS Med Chem Lett, 2016)

Columns and labels:
[1] = Antiproliferative activity against human Ramos cells after 48 hrs by CCK-8 assay; assay type: functional, cell-based
Method in brief: (§1)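 Dose-response curves run at five concentrations in Ramos and Raji B-cell leukemia lines, with viability read by the CCK-8 method. IC50 is the concentration in micromolar that inhibits cell growth by 50%, taken from these curves.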

[2] = Antiproliferative activity against human Raji cells after 48 hrs by CCK-8 assay; assay type: functional, cell-based; method in brief: as §1
[3] = system: Ramos; assay: Induction of apoptosis in human Ramos cells assessed as viable cells at 10 uM after 48 hrs by annexin V-FITC/propidium iodide staining based flow cytometry relative to control; assay type: functional; conditions: for viability at 10 µM: Homo sapiens, Ramos, 48 h, read-out: Activity
Method in brief: (§2)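 Ramos cells exposed for 48 h to the indicated compound concentrations. Cells then stained with annexin V/FITC and analysed by flow cytometry for apoptosis.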

[4] = system: Ramos; assay: Induction of apoptosis in human Ramos cells assessed as early apoptotic cells at 10 uM after 48 hrs by annexin V/FITC propidium iodide staining based flow cytometry relative to control; assay type: functional; method in brief: as §2
[5] = system: Ramos; assay: Induction of apoptosis in human Ramos cells assessed as late apoptotic cells at 10 uM after 48 hrs by annexin V/FITC propidium iodide staining based flow cytometry relative to control; assay type: functional; method in brief: as §2
[6] = system: Ramos; assay: Induction of apoptosis in human Ramos cells assessed as necrotic cells at 10 uM after 48 hrs by annexin V/FITC propidium iodide staining based flow cytometry relative to control; assay type: functional; method in brief: as §2
[7] = Cell cycle arrest in human Ramos cells assessed as accumulation at G0/G1 phase at 10 uM by propidium iodide staining based flow cytometry (reference value: 56.19%); assay type: functional
Method in brief: (§3)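 Ramos cells treated, then cell-cycle phase distribution (G0/G1, S, G2/M) measured by flow cytometry. Three separate experiments, expressed as mean±standard deviation.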

[8] = Cell cycle arrest in human Ramos cells assessed as accumulation at S phase at 10 uM by propidium iodide staining based flow cytometry (reference value: 42.23%); assay type: functional; method in brief: as §3
[9] = Cell cycle arrest in human Ramos cells assessed as accumulation at G2/M phase at 10 uM by propidium iodide staining based flow cytometry (reference value: 1.58%); assay type: functional; method in brief: as §3
[10] = target: Tyrosine-protein kinase BTK (Homo sapiens, UniProt Q06187); assay: Inhibition of recombinant human N-terminal His-tagged BTK expressed in baculovirus infected sf9 cells using poly(4:1 Glu,Tyr) as substrate by ADP-Glo kinase assay
[11] = target: T1, Tyrosine-protein kinase JAK3 (Homo sapiens, UniProt P52333); assay: Inhibition of JAK3 (unknown origin)
T1 sequence (P52333 whole entry): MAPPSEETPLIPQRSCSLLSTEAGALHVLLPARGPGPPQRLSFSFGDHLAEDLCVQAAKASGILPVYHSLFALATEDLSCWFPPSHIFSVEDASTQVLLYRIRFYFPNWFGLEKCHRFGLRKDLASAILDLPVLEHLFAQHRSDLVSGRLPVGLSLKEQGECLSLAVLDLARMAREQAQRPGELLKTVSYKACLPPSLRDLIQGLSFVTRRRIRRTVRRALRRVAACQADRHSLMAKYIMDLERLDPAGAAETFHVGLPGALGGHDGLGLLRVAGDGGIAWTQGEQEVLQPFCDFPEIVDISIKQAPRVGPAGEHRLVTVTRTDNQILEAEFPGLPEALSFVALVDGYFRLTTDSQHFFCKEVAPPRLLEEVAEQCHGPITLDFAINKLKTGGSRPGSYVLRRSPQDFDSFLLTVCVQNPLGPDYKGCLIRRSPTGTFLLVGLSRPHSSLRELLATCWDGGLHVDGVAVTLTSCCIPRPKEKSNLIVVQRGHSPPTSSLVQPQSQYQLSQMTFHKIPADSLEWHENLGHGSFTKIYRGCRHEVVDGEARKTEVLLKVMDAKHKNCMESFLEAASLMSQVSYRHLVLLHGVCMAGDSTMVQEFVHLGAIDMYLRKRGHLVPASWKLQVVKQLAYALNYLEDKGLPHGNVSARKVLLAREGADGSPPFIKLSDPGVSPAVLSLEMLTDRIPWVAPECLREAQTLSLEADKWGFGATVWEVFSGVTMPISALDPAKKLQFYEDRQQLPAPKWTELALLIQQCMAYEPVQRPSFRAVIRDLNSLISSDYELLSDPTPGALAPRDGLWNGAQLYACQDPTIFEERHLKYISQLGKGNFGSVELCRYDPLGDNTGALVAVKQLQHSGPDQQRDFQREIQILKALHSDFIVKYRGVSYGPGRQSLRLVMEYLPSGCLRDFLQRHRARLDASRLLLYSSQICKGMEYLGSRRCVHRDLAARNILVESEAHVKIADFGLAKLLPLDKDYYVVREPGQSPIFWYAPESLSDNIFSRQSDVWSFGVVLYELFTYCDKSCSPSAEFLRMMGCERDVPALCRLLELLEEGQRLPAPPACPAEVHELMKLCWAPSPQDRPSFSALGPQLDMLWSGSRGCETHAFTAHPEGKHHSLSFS

Tyrosine-protein kinase BTK, sequence (Q06187 whole entry): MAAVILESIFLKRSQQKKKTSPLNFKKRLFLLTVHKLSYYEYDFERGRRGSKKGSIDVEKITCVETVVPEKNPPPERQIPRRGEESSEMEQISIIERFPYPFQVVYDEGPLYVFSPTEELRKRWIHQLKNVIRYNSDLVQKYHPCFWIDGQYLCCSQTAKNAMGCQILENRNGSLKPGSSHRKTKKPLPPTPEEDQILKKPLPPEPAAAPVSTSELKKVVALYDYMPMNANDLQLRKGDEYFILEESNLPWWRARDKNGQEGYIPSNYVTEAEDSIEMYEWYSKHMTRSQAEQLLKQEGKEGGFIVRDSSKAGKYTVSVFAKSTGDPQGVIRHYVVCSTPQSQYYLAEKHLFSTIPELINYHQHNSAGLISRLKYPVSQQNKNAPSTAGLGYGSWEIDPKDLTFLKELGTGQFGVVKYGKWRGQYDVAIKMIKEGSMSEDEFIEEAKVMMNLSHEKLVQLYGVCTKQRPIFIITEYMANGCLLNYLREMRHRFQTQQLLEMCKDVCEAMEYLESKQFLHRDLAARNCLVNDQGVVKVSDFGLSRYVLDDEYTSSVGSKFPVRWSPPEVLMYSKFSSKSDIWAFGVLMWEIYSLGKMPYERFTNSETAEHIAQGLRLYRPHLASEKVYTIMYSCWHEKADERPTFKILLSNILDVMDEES

| Compound | IC50 [1] | IC50 [2] | viability at 10 µM [3] | Activity [4] | Activity [5] | Activity [6] | Activity [7] | Activity [8] | Activity [9] | IC50 [10] | IC50 [11] | Activity [3] |
| --- | --- | --- | --- | --- | --- | --- | --- | --- | --- | --- | --- | --- |
| C=CC(=O)Nc1cccc(Nc2nc(Nc3ccc(OCCOC)cc3)ncc2F)c1 [SPEBRUTINIB] | 15.1 µM | 25.3 µM | 54.2% | 21.1% | 20.4% | 4.3% | 31% | 47.9% | 20.9% |  |  |  |
| C=CC(=O)Nc1cccc(-n2cnc3cnc(Nc4ccc(N5CCN(S(C)(=O)=O)CC5)cc4)nc32)c1 | > 40 µM | > 40 µM |  |  |  |  |  |  |  | 0.0171 µM | 0.0701 µM |  |
| C=CC(=O)Nc1cccc(-n2cnc3cnc(Nc4ccc(N5CCN(S(C)(=O)=O)CC5)cc4OC)nc32)c1 | 38.6 µM | 21.9 µM |  |  |  |  |  |  |  | > 0.1 µM | > 0.1 µM |  |
| C=CC(=O)Nc1cccc(-n2cnc3cnc(Nc4ccc(N5CCN(CC)CC5)cc4)nc32)c1 | 12.1 µM | 19.5 µM |  |  |  |  |  |  |  | 0.0005 µM | 0.0675 µM |  |
| C=CC(=O)Nc1cccc(-n2cnc3cnc(Nc4ccc(N5CCN(C)CC5)cc4)nc32)c1 | 8.22 µM | 7.55 µM |  |  |  |  |  |  |  | 0.0102 µM | 0.0671 µM |  |
| C=CC(=O)N1CCC[C@@H](n2nc(-c3ccc(Oc4ccccc4)cc3)c3c(N)ncnc32)C1 [IBRUTINIB] | 8.11 µM | 15.2 µM |  | 37% |  | 0.1% | 46.4% | 53.5% | 0.15% |  |  | 62% |
| C=CC(=O)Nc1cccc(-n2cnc3cnc(Nc4ccc(N5CCN(C(C)=O)C(C)C5)cc4)nc32)c1 (stereo unspecified) | > 40 µM | 24.2 µM |  |  |  |  |  |  |  | 0.0005 µM | 0.0612 µM |  |
| C=CC(=O)Nc1cccc(-n2cnc3cnc(Nc4ccc(N5CCN(CC)CC5)cc4OC)nc32)c1 | > 40 µM | > 40 µM |  |  |  |  |  |  |  | > 0.1 µM | > 0.1 µM |  |
| C=CC(=O)Nc1cccc(-n2cnc3cnc(Nc4ccc(N5CCN(S(C)(=O)=O)C(C)C5)cc4)nc32)c1 (stereo unspecified) | > 40 µM | 31.7 µM |  |  |  |  |  |  |  | 0.0132 µM | 0.0831 µM |  |
| C=CC(=O)Nc1cccc(-n2cnc3cnc(Nc4ccc(OCCCN5CCOCC5)cc4)nc32)c1 | 7.75 µM | 12.6 µM | 44.9% | 41.9% | 10.9% | 2.2% | 41% | 52.4% | 6.61% | 0.0004 µM | 0.0726 µM |  |
| C=CC(=O)Nc1cccc(-n2c(=O)[nH]c3cnc(Nc4ccc(N5CCN(CC)CC5)cc4)nc32)c1 | 35.2 µM | 11.9 µM |  |  |  |  |  |  |  | > 0.1 µM | > 0.1 µM |  |
| C=CC(=O)Nc1cccc(-n2cnc3cnc(Nc4ccc(N5CCN(C)CC5)cc4OC)nc32)c1 | 13.2 µM | 13.7 µM |  |  |  |  |  |  |  | > 0.1 µM | > 0.1 µM |  |
| C=CC(=O)Nc1cccc(-n2cnc3cnc(Nc4ccc(OC)cc4)nc32)c1 | > 40 µM | 31.2 µM |  |  |  |  |  |  |  | 0.0971 µM | 0.0672 µM |  |
| C=CC(=O)Nc1cccc(-n2c(=O)[nH]c3cnc(Nc4ccc(N5CCOCC5)cc4OC)nc32)c1 | 39.1 µM | > 40 µM |  |  |  |  |  |  |  | > 0.1 µM | > 0.1 µM |  |
| C=CC(=O)Nc1cccc(-n2cnc3cnc(Nc4ccc(N5CCOCC5)cc4)nc32)c1 | 11.3 µM | 11.8 µM |  |  |  |  |  |  |  | 0.0151 µM | > 0.1 µM |  |
